{"source": "paper PMC8225578", "about": "(Journal of medicinal chemistry, 2021)", "molecules": {"B1": {"name": "H3K36me3 peptide H3(33-39) G33V, VGVKme3KPH (peptide)", "peptide": "VGVK(Me3)KPH-NH2"}, "B2": {"name": "H3K36me3 peptide H3(33-39), GGVKme3KPH (peptide)", "peptide": "GGVK(Me3)KPH-NH2"}, "B3": {"name": "UNC7643 (peptide)", "peptide": "GGV[N6‑ethyl‑N6‑isopropyl‑lysine]KPLR-NH2"}, "B4": {"name": "UNC6640 (peptide)", "peptide": "GGV[N6‑ethyl‑N6‑(1-(furan-2-yl)ethyl)‑lysine]KPLR-NH2"}, "B5": {"name": "UNC6641 (peptide)", "peptide": "GGV[X2]KPLR-NH2"}, "B6": {"name": "H3K36me3 peptide H3(33-40), GGVKme3KPHR (peptide)", "peptide": "GGVK(Me3)KPHR-NH2"}}, "key": {"[1]": {"target": "T1, PHF1 Tudor domain (Homo sapiens, UniProt O43189)", "T1 sequence (O43189 25-87)": "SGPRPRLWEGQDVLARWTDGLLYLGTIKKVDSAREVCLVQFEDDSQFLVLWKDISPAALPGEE", "conditions": "previously reported 10-mer peptide; cited from earlier work"}, "[2]": {"target": "H3K36me3 peptide 31-40 (Homo sapiens) (UniProt P68431)", "conditions": "cited from earlier work"}, "[3]": {"target": "T1, PHF1 Tudor domain", "assay": "ITC binding to PHF1 Tudor domain", "conditions": "wildtype PHF1 Tudor domain"}, "[4]": {"target": "PHF1 Tudor Y47A (Homo sapiens, UniProt O43189, Y47A)", "sequence (O43189 25-87 Y47A)": "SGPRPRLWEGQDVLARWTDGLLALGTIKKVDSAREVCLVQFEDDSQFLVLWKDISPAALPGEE", "assay": "ITC binding to PHF1 Tudor aromatic cage mutant Y47A", "method_in_brief": "(§1)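 ITC at 25 °C in 25 mM Tris-HCl pH 7.5, 150 mM NaCl, 2 mM β-mercaptoethanol; typically 100 µM protein, 1 mM compound (10:1). 26 injections, 180 s apart, one-site fit. Fits reach Kd ~100 µM; weaker binding is reported >100 µM. Two independent runs, mean ± SD.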"}, "[5]": {"target": "PHF1 Tudor F65A (Homo sapiens, UniProt O43189, F65A)", "sequence (O43189 25-87 F65A)": "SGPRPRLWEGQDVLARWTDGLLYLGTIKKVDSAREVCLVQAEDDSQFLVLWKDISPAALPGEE", "assay": "ITC binding to PHF1 Tudor aromatic cage mutant F65A", "method_in_brief": "as §1"}, "[6]": {"target": "PHF1 Tudor W41A (Homo sapiens, UniProt O43189, W41A)", "sequence (O43189 25-87 W41A)": "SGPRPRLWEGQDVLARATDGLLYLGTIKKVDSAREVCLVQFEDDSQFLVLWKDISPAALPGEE", "assay": "ITC binding to PHF1 Tudor aromatic cage mutant W41A", "method_in_brief": "as §1"}, "[7]": {"target": "H3K36me3 15-residue peptide (Homo sapiens) (UniProt P68431)", "conditions": "cited from earlier work"}, "[8]": {"target": "T2, PHF1 Tudor domain (residues 25-87), N-terminal His tag (UniProt O43189-1 25-87)", "T2 sequence (O43189 25-87)": "as the sequence (O43189 25-87) above", "assay": "ITC"}, "[9]": {"target": "T2, PHF1 Tudor domain (residues 25-87), …", "assay": "ITC", "remark": "listed apart in the source"}, "[10]": {"target": "PHF1 Tudor domain (residues 25-87) Y47A, N-terminal His tag (UniProt O43189-1 25-87, Y47A)", "sequence (O43189 25-87 Y47A)": "as the sequence (O43189 25-87 Y47A) above", "assay": "ITC"}, "[11]": {"target": "PHF19 Tudor domain (residues 49-115), N-terminal His tag", "assay": "ITC"}}, "note": "Like-named read-outs stand apart in the source and are kept apart here. Starred links: 1 amine or outer side, 2 acyl side, 3 side chain; linkers in the order of their positions; H or OH if unused. Non-standard residues stand in square brackets, D forms with d. Residues, ends and D or L forms follow the SMILES beside them. No end group written: not given here. X2 = N6‑isopropyl‑N6‑phenethyl‑lysine, CC(C)N(CCCC[C@H](N[*:1])C(=O)[*:2])CCc1ccccc1; Lys(Et,iPr) = CCN(CCCC[C@H](N)C(=O)O)C(C)C; Me3 = trimethyl (on lysine, Kme3)", "data": [{"molecule": "H3(31—40): previously reported 10-mer H3K36me3 peptide (ATGGVK(Me3)KPHR; UniProt P68431 32-41, looked up, fragment)", "values": [{"measurement": "Kd", "setting": "[1]", "value": "16 ± 4", "unit": "µM"}]}, {"molecule": "PHF1 Tudor (from UniProt O43189)", "values": [{"measurement": "Kd", "setting": "[2]", "value": 16, "unit": "µM"}]}, {"molecule": "CCN(CCCC[C@H](NC(=O)[C@@H](NC(=O)CNC(=O)CN)C(C)C)C(=O)N[C@@H](CCCCN)C(=O)N1CCC[C@H]1C(=O)N[C@@H](CC(C)C)C(=O)N[C@@H](CCCNC(=N)N)C(N)=O)C(C)C", "note": "[UNC7643, Amino(((S)-5-amino-4-((S)-2-((S)-1-((2S,5S,8S)-14-amino-2-(4-aminobutyl)-5-(4-(ethyl(isopropyl)amino)butyl)-8-isopropyl-4,7,10,13-tetraoxo-3,6,9,12-tetraazatetradecanoyl)pyrrolidine-2-carboxamido)-4-methylpentanamido)-5-oxopentyl)amino)methaniminium] (H-GGV[Lys(Et,iPr)]KPLR-NH2)", "values": [{"measurement": "fold less potent than UNC6641", "setting": "[3]", "value": "about 10 fold"}, {"measurement": "binding to mutant (in words)", "setting": "[4]", "value": "failed to bind"}, {"measurement": "binding to mutant (in words)", "setting": "[5]", "value": "failed to bind"}, {"measurement": "binding to mutant (in words)", "setting": "[6]", "value": "failed to bind"}]}, {"molecule": "PHF1 (from UniProt O43189)", "values": [{"measurement": "Kd", "setting": "[7]", "value": 4, "unit": "µM"}]}, {"molecule": "B1", "values": [{"measurement": "Kd", "setting": "[8]", "value": 48, "unit": "µM"}]}, {"molecule": "B2", "values": [{"measurement": "Kd", "setting": "[8]", "value": 52, "unit": "µM"}]}, {"molecule": "B3", "values": [{"measurement": "Kd", "setting": "[9]", "value": 10.1, "unit": "µM"}, {"measurement": "Kd", "setting": "[10]", "value": "> 100", "unit": "µM"}]}, {"molecule": "B4", "values": [{"measurement": "Kd", "setting": "[9]", "value": 17.9, "unit": "µM"}]}, {"molecule": "B5", "values": [{"measurement": "Kd", "setting": "[11]", "value": 2.1, "unit": "µM"}, {"measurement": "Kd", "setting": "[10]", "value": "> 100", "unit": "µM"}]}, {"molecule": "B6", "values": [{"measurement": "Kd", "setting": "[8]", "value": 22.3, "unit": "µM"}]}]}
